Laboratory results as given in ChEMBL document CHEMBL1165950, “Design and synthesis of new potent anticancer pyrazoles with high FLT3 kinase inhibitory selectivity” (Bioorg Med Chem, 2010).

Legend:
Assay type in all cases: functional
[1] = system: OVCAR-8; experiment: Cytotoxicity against human OVCAR8 cells assessed as cell growth at 100 nM after 48 hrs by sulforhodamine B assay; conditions: OVCAR-8, 48 h, read-out: Activity
[2] = system: SNB-19; experiment: Cytotoxicity against human SNB19 cells assessed as cell growth at 10 uM after 48 hrs by sulforhodamine B assay; conditions: SNB-19, 48 h, read-out: Activity
[3] = system: OVCAR-8; experiment: Cytotoxicity against human OVCAR8 cells assessed as cell growth at 0.001 uM after 48 hrs by sulforhodamine B assay; conditions: OVCAR-8, 48 h, read-out: Activity
[4] = Cytotoxicity against human Hs 578T cells assessed as cell growth at 0.001 uM after 48 hrs by sulforhodamine B assay; conditions: read-out: Activity
[5] = system: NCI-H322M; experiment: Cytotoxicity against human NCI-H322M cells assessed as cell growth at 10 uM after 48 hrs by sulforhodamine B assay; conditions: read-out: Activity
[6] = system: M14; experiment: Cytotoxicity against human M14 cells assessed as cell growth at 10 uM after 48 hrs by sulforhodamine B assay; conditions: M14, 48 h, read-out: Activity
[7] = system: LOX IMVI; experiment: Cytotoxicity against human LOXIMVI cells assessed as cell growth at 10 uM after 48 hrs by sulforhodamine B assay; conditions: read-out: Activity
[8] = system: SF-268; experiment: Cytotoxicity against human SF268 cells assessed as cell growth at 10 uM after 48 hrs by sulforhodamine B assay; conditions: SF-268, 48 h, read-out: Activity
[9] = system: HCT-116; experiment: Cytotoxicity against human HCT116 cells assessed as cell growth at 0.01 uM after 48 hrs by sulforhodamine B assay; conditions: HCT-116, 48 h, read-out: Activity
[10] = system: OVCAR-3; experiment: Cytotoxicity against human OVCAR-3 cells assessed as cell growth at 1 uM after 48 hrs by sulforhodamine B assay; conditions: OVCAR-3, 48 h, read-out: Activity
[11] = system: BT-549; experiment: Cytotoxicity against human BT549 cells assessed as cell growth at 1 uM after 48 hrs by sulforhodamine B assay; conditions: BT-549, 48 h, read-out: Activity
Summary of the method: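 NCI-60 five-dose screen. Cells were grown in RPMI 1640 with 5% FBS and 2 mM L-glutamine, plated at 5000–40,000 cells/well and preincubated for 24 h. Time-zero plates were TCA-fixed. DMSO-solubilized drug was added at five concentrations (10-fold or ½-log serial dilutions) for 48 h at 37 °C, 5% CO2. Cells were TCA-fixed, stained with 0.4% SRB and read at 515 nm. Percent growth used time-zero, control and test absorbances.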

[12] = system: OVCAR-8; experiment: Growth inhibition of human OVCAR8 cells after 48 hrs by sulforhodamine B assay; conditions: OVCAR-8, 48 h
Summary of the method: (§1)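 NCI 60-cell screen, five-dose mode. Cells grown in RPMI 1640 with 5% FBS and 2 mM L-glutamine and plated at 5000-40,000 cells/well according to doubling time. After 24 h preincubation, a Tz plate was TCA-fixed. Five concentrations (10-fold or 1/2 log dilutions) were applied for 48 h at 37 °C. SRB staining read at 515 nm. IC50 taken from [(Ti-Tz)/(C-Tz)]×100 = 50.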

[13] = system: Malme-3M; experiment: Cytotoxicity against human MALME-3M cells assessed as cell growth at 0.01 uM after 48 hrs by sulforhodamine B assay; conditions: read-out: Activity
[14] = system: NCI-H522; experiment: Cytotoxicity against human NCI-H522 cells assessed as cell growth at 0.001 uM after 48 hrs by sulforhodamine B assay; conditions: NCI-H522, 48 h, read-out: Activity
[15] = system: SF-539; experiment: Cytotoxicity against human SF539 cells assessed as cell growth at 10 uM; conditions: read-out: Activity
Summary of the method: (§2)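 NCI-60 screen: cells grown in RPMI 1640 with 5% FBS and 2 mM L-glutamine, plated at 5000–40,000 cells/well according to doubling time, and preincubated 24 h at 37 °C, 5% CO2. The single 10 µM dose (DMSO stock) was added, then incubated 48 h. Cells were TCA-fixed and stained with 0.4% SRB, read at 515 nm, and growth % calculated against time-zero and control plates.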

[16] = system: NCI/ADR-RES; experiment: Cytotoxicity against human NCI/ADR-RES cells assessed as cell growth at 1 uM after 48 hrs by sulforhodamine B assay; conditions: read-out: Activity
[17] = Cytotoxicity against human RPMI8266 cells assessed as cell growth at 100 nM after 48 hrs by sulforhodamine B assay; conditions: read-out: Activity
[18] = system: SN12C; experiment: Cytotoxicity against human SN12C cells assessed as cell growth at 0.01 uM after 48 hrs by sulforhodamine B assay; conditions: read-out: Activity
[19] = system: OVCAR-5; experiment: Cytotoxicity against human OVCAR5 cells assessed as cell growth at 10 uM; conditions: read-out: Activity; summary of the method: as §2
[20] = system: SF-295; experiment: Cytotoxicity against human SF295 cells assessed as cell growth at 10 uM; conditions: read-out: Activity; summary of the method: as §2
[21] = system: NCI/ADR-RES; experiment: Cytotoxicity against human NCI/ADR-RES cells assessed as cell growth at 10 uM; conditions: read-out: Activity; summary of the method: as §2
[22] = system: IGROV-1; experiment: Cytotoxicity against human IGROV1 cells assessed as cell growth at 0.001 uM after 48 hrs by sulforhodamine B assay; conditions: IGROV-1, 48 h, read-out: Activity
[23] = system: OVCAR-8; experiment: Cytotoxicity against human OVCAR8 cells assessed as cell growth at 10 uM after 48 hrs by sulforhodamine B assay; conditions: OVCAR-8, 48 h, read-out: Activity
[24] = system: OVCAR-4; experiment: Growth inhibition of human OVCAR4 cells after 48 hrs by sulforhodamine B assay; conditions: OVCAR-4, 48 h; summary of the method: as §1
[25] = system: NCI-H460; experiment: Growth inhibition of human NCI-H460 cells after 48 hrs by sulforhodamine B assay; conditions: NCI-H460, 48 h; summary of the method: as §1
[26] = system: LOX IMVI; experiment: Cytotoxicity against human LOXIMVI cells assessed as cell growth at 0.01 uM after 48 hrs by sulforhodamine B assay; conditions: read-out: Activity
[27] = system: NCI-H522; experiment: Cytotoxicity against human NCI-H522 cells assessed as cell growth at 100 nM after 48 hrs by sulforhodamine B assay; conditions: NCI-H522, 48 h, read-out: Activity
[28] = system: KM12; experiment: Cytotoxicity against human KM12 cells assessed as cell growth at 10 uM after 48 hrs by sulforhodamine B assay; conditions: KM12, 48 h, read-out: Activity
[29] = system: OVCAR-5; experiment: Cytotoxicity against human OVCAR5 cells assessed as cell growth at 0.01 uM after 48 hrs by sulforhodamine B assay; conditions: OVCAR-5, 48 h, read-out: Activity
[30] = system: T47D; experiment: Growth inhibition of human T47D cells after 48 hrs by sulforhodamine B assay; summary of the method: as §1
[31] = system: UACC-62; experiment: Cytotoxicity against human UACC62 cells assessed as cell growth at 10 uM; conditions: read-out: Activity; summary of the method: as §2
[32] = system: UACC-62; experiment: Cytotoxicity against human UACC62 cells assessed as cell growth at 0.001 uM after 48 hrs by sulforhodamine B assay; conditions: UACC-62, 48 h, read-out: Activity
[33] = system: SW-620; experiment: Cytotoxicity against human SW620 cells assessed as cell growth at 10 uM after 48 hrs by sulforhodamine B assay; conditions: SW-620, 48 h, read-out: Activity
[34] = system: SW-620; experiment: Cytotoxicity against human SW620 cells assessed as cell growth at 10 uM; conditions: read-out: Activity; summary of the method: as §2
[35] = read-out: LC50 (the source's name)

For COc1cc(C)cc(-c2c(-c3ccnc(-c4ccc(N(C)C)cc4)c3)cnn2CC#N)c1, which growth at 0.1 µM [1] is on record?
Its growth at 0.1 µM is 11%.

And the growth at 10 µM [2]?
The growth at 10 µM was 35%.

What about the growth at 0.001 µM [3] of the same compound?
Its growth at 0.001 µM is 101%.

And the growth at 0.001 µM [4]?
The growth at 0.001 µM was 88%.

What about the growth at 10 µM [5] of the same compound?
Its growth at 10 µM is 21%.

And the growth at 10 µM [6]?
The growth at 10 µM was -7%.

And the growth at 10 µM [7]?
Its growth at 10 µM is 10%.

What about the growth at 10 µM [8] of the same compound?
Its growth at 10 µM is 20%.

What about the growth at 0.01 µM [9] of the same compound?
The growth at 0.01 µM was 44%.

And the growth at 1 µM [10]?
Its growth at 1 µM is 3%.

And the growth at 1 µM [11]?
The growth at 1 µM was -29%.

And the GI50 [12]?
The GI50 was 236 nM.

What about the TGI [12] of the same compound?
The TGI was > 100000 nM.

And the CC50 [12, 35]?
The CC50 was > 100000 nM.

And the growth at 0.01 µM [13]?
The growth at 0.01 µM was 34%.

And the growth at 0.001 µM [14]?
Its growth at 0.001 µM is 96%.

What about the growth at 10 µM [15] of the same compound?
The growth at 10 µM was -7.06%.

And the growth at 1 µM [16]?
The growth at 1 µM was 7%.

And the growth at 0.1 µM [17]?
The growth at 0.1 µM was 13%.

And the growth at 0.01 µM [18]?
Its growth at 0.01 µM is 75%.

And the growth at 10 µM [19]?
Its growth at 10 µM is 77.7%.

And the growth at 10 µM [20]?
The growth at 10 µM was 4.06%.

What about the growth at 10 µM [21] of the same compound?
Its growth at 10 µM is -15.4%.

And the growth at 0.001 µM [22]?
Its growth at 0.001 µM is 95%.

And the growth at 10 µM [23]?
The growth at 10 µM was 8%.

What about the GI50 [24] of the same compound?
Its GI50 is 270 nM.

What about the TGI [24] of the same compound?
The TGI was > 100000 nM.

And the CC50 [24, 35]?
The CC50 was > 100000 nM.

What about the GI50 [25] of the same compound?
The GI50 was 57.7 nM.

And the TGI [25]?
Its TGI is 282 nM.

And the CC50 [25, 35]?
The CC50 was 4990 nM.

And the growth at 0.01 µM [26]?
The growth at 0.01 µM was 39%.

What about the growth at 0.1 µM [27] of the same compound?
The growth at 0.1 µM was -47%.

What about the growth at 10 µM [28] of the same compound?
Its growth at 10 µM is -49%.

And the growth at 0.01 µM [29]?
The growth at 0.01 µM was 73%.

And the GI50 [30]?
The GI50 was 56 nM.

And the LC50 [30]?
The LC50 was > 100000 nM.

And the TGI [30]?
The TGI was > 100000 nM.

And the growth at 10 µM [31]?
The growth at 10 µM was 20.3%.

And the growth at 0.001 µM [32]?
The growth at 0.001 µM was 96%.

What about the growth at 10 µM [33] of the same compound?
The growth at 10 µM was 11%.

And the growth at 10 µM [34]?
The growth at 10 µM was 16.6%.
